{"source": "ChEMBL document CHEMBL1150208", "about": "“Production of anti-tumor-promoting iridoid glucosides in Genipa americana and its cell cultures” (J Nat Prod, 1991)", "assay_type_in_all_cases": "cell-based", "key": {"Raji [1]": {"test_system": "Raji", "assay": "Inhibition of TPA-induced EBV-early antigen activation in human Raji cells assessed as EA activation at 1000 molar ratio after 48 hrs relative to TPA", "conditions": "human gammaherpesvirus 4", "in_short": "(§1)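 EBV early antigen activation was induced in Raji cells with TPA (32 pmol) and n-butyrate. Test substance was dosed as a molar ratio to TPA in 0.25% phosphate buffer (pH 7.2) for 48 h. Activation is expressed as % of the TPA-only positive control (=100), reported as mean ± SD.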"}, "Raji [2]": {"test_system": "Raji", "assay": "Inhibition of TPA-induced EBV-early antigen activation in human Raji cells assessed as EA activation at 500 molar ratio after 48 hrs relative to TPA", "conditions": "human gammaherpesvirus 4", "in_short": "as §1"}, "Raji [3]": {"test_system": "Raji", "assay": "Inhibition of TPA-induced EBV-early antigen activation in human Raji cells assessed as EA activation at 100 molar ratio after 48 hrs relative to TPA", "conditions": "human gammaherpesvirus 4", "in_short": "as §1"}, "Raji [4]": {"test_system": "Raji", "assay": "Inhibition of TPA-induced EBV-early antigen activation in human Raji cells assessed as EA activation at 10 molar ratio after 48 hrs relative to TPA", "conditions": "human gammaherpesvirus 4", "in_short": "as §1"}, "[5]": {"assay": "Cytotoxicity against human Raji cells assessed as cell viability at 1000 molar ratio after 48 hrs by trypan blue assay", "conditions": "read-out: Activity", "in_short": "(§2)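 Raji cells were treated together with TPA (32 pmol), n-butyrate and test substance in 0.25% phosphate buffer solution (pH 7.2). Dose is expressed as molar ratio to TPA. After 48 h, cells were stained with Trypan Blue and surviving cells were counted to give viability %.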"}, "[6]": {"assay": "Cytotoxicity against human Raji cells assessed as cell viability at 100 molar ratio after 48 hrs by trypan blue assay", "conditions": "read-out: Activity", "in_short": "as §2"}}}
{"compound": "COC(=O)C1=CO[C@@H](O[C@@H]2O[C@H](CO)[C@@H](O)[C@H](O)[C@H]2O)[C@H]2[C@@H]1C=C[C@@]2(O)CO", "note": "[GARDENOSIDE]", "values": [{"measurement": "EA activation (% of TPA-only control)", "setting": "Raji [1]", "value": 92.6, "unit": "%"}, {"measurement": "EA activation (% of TPA control)", "setting": "Raji [2]", "value": 100, "unit": "%"}, {"measurement": "EA activation relative to TPA control", "setting": "Raji [3]", "value": 100, "unit": "%"}, {"measurement": "EBV-EA activation (% of TPA control)", "setting": "Raji [4]", "value": 100, "unit": "%"}, {"measurement": "viability at 48 h, 1000 molar ratio", "setting": "[5]", "value": 80, "unit": "%"}]}
{"compound": "COC(=O)C1=CO[C@@H](O)[C@@H]2C(CO)=CC[C@H]12", "note": "[GENIPIN]", "values": [{"measurement": "EA activation (% of TPA-only control)", "setting": "Raji [1]", "value": 11.5, "unit": "%"}, {"measurement": "EA activation (% of TPA control)", "setting": "Raji [2]", "value": 44.2, "unit": "%"}, {"measurement": "EA activation relative to TPA control", "setting": "Raji [3]", "value": 64.2, "unit": "%"}, {"measurement": "EBV-EA activation (% of TPA control)", "setting": "Raji [4]", "value": 100, "unit": "%"}, {"measurement": "viability at 48 h, 1000 molar ratio", "setting": "[5]", "value": 80, "unit": "%"}]}
{"compound": "COC(=O)C1=CO[C@@H](O[C@@H]2O[C@H](CO)[C@@H](O)[C@H](O)[C@H]2O)[C@@H]2C(CO)=CC[C@H]12", "note": "[GENIPOSIDE]", "values": [{"measurement": "EA activation (% of TPA-only control)", "setting": "Raji [1]", "value": 62.4, "unit": "%"}, {"measurement": "EA activation (% of TPA control)", "setting": "Raji [2]", "value": 91, "unit": "%"}, {"measurement": "EA activation relative to TPA control", "setting": "Raji [3]", "value": 100, "unit": "%"}, {"measurement": "EBV-EA activation (% of TPA control)", "setting": "Raji [4]", "value": 100, "unit": "%"}, {"measurement": "viability at 48 h, 1000 molar ratio", "setting": "[5]", "value": 80, "unit": "%"}]}
{"compound": "O=C(O)C1=CO[C@@H](O[C@@H]2O[C@H](CO)[C@@H](O)[C@H](O)[C@H]2O)[C@@H]2C(CO)=CC[C@H]12", "note": "[GENIPOSIDIC ACID]", "values": [{"measurement": "EA activation (% of TPA-only control)", "setting": "Raji [1]", "value": 34.8, "unit": "%"}, {"measurement": "EA activation (% of TPA control)", "setting": "Raji [2]", "value": 80.5, "unit": "%"}, {"measurement": "EA activation relative to TPA control", "setting": "Raji [3]", "value": 91.8, "unit": "%"}, {"measurement": "EBV-EA activation (% of TPA control)", "setting": "Raji [4]", "value": 100, "unit": "%"}, {"measurement": "viability at 48 h, 1000 molar ratio", "setting": "[5]", "value": 80, "unit": "%"}]}
{"compound": "O=CC1=CO[C@@H](O[C@@H]2O[C@H](CO)[C@@H](O)[C@H](O)[C@H]2O)[C@@H]2C(CO)=CC[C@H]12", "note": "[TARENNOSIDE]", "values": [{"measurement": "EA activation (% of TPA-only control)", "setting": "Raji [1]", "value": 30.5, "unit": "%"}, {"measurement": "EA activation (% of TPA control)", "setting": "Raji [2]", "value": 72.8, "unit": "%"}, {"measurement": "EA activation relative to TPA control", "setting": "Raji [3]", "value": 88.1, "unit": "%"}, {"measurement": "EBV-EA activation (% of TPA control)", "setting": "Raji [4]", "value": 100, "unit": "%"}, {"measurement": "viability at 48 h, 1000 molar ratio", "setting": "[5]", "value": 80, "unit": "%"}]}
{"compound": "CC1=C(/C=C/C(C)=C/C=C/C(C)=C/C(=O)O)C(C)(C)CCC1", "note": "[TRETINOIN]", "values": [{"measurement": "EA activation (% of TPA-only control)", "setting": "Raji [1]", "value": 30, "unit": "%"}, {"measurement": "EA activation relative to TPA control", "setting": "Raji [3]", "value": 67, "unit": "%"}, {"measurement": "viability at 48 h, 1000 molar ratio", "setting": "[5]", "value": 10, "unit": "%"}, {"measurement": "viability at 48 h, 100 molar ratio", "setting": "[6]", "value": 40, "unit": "%"}]}
